{"data": "Measured values of several laboratories", "JAK3": "Tyrosine-protein kinase JAK3 (JAK3, Homo sapiens, UniProt P52333)", "JAK3 JH1": "Tyrosine-protein kinase JAK3, JH1 (JAK3, Homo sapiens, UniProt P52333)", "note": "Compare with care: the assays were run in different laboratories."}
{"SMILES": "CCCOc1ccc(OC)c(F)c1C(=O)c1ccc(C(=O)N[C@@H]2CNC[C@H]2NC(=O)c2ccc3[nH]ncc3c2)cc1", "target": "JAK3", "observed": "enzyme activity", "mode": "inhibitor", "tested at": "10 µM", "endpoint": "remaining activity", "value": "19%"}
{"SMILES": "CC(C)(C)c1nc2c(s1)c1nc(N)ncc1c1ccc(NS(=O)(=O)c3c(F)cccc3F)c(F)c12", "target": "JAK3", "observed": "enzyme activity", "mode": "inhibitor", "method": "radiometric", "tested at": "1 µM", "endpoint": "remaining activity", "value": "100%"}
{"SMILES": "C[C@H]1CCN(c2nccc(-c3cnn4ncccc34)n2)C1", "target": "JAK3 JH1", "observed": "cell-free assay", "tested at": "1 µM", "endpoint": "remaining signal", "value": "84%"}
{"SMILES": "CCOC(=O)c1cc2cc(-c3cc(C(=O)NCc4ccc(C(=O)O)cc4)nn3C)ccc2[nH]1", "target": "JAK3 JH1", "observed": "cell-free assay", "method": "competition with immobilised ligand", "tested at": "0.1 µM", "endpoint": "remaining binding", "value": "82%"}
{"SMILES": "O=C(Nc1cnn(-c2csc(C(=O)NC3COC3)c2)c1)Nc1c(F)cccc1Cl", "target": "JAK3", "observed": "enzyme activity", "mode": "inhibitor", "tested at": "5 µM", "endpoint": "remaining activity", "value": "98.7%"}
{"SMILES": "CNCc1ccccc1-c1csc([C@H](C)Nc2nc(C)nc3cc(OC)c(OC)cc23)c1", "target": "JAK3 JH1", "observed": "cell-free assay", "method": "competition with immobilised ligand", "tested at": "1 µM", "endpoint": "remaining binding", "value": "99%"}
{"SMILES": "CCCS(=O)(=O)Nc1ccc(F)c(C(=O)c2c[nH]c3ncc(-c4ccc(Cl)cc4)cc23)c1F", "target": "JAK3", "observed": "enzyme activity", "mode": "inhibitor", "tested at": "1 µM", "endpoint": "inhibition", "value": "< 10%"}
{"SMILES": "CCC(=N\\O)/C(C)=C/c1ccc(F)cc1", "target": "JAK3 JH1", "observed": "cell-free assay", "method": "competition with immobilised ligand", "tested at": "1 µM", "endpoint": "remaining binding", "value": "80%"}
{"SMILES": "N[C@H]1CCN(c2nccc(-c3cnn4ncccc34)n2)C1", "target": "JAK3 JH1", "observed": "cell-free assay", "tested at": "1 µM", "endpoint": "remaining signal", "value": "86%"}
{"SMILES": "Cc1sc(C(=O)NC2COC2)cc1-n1cc(NC(=O)Nc2c(F)cccc2Cl)cn1", "target": "JAK3", "observed": "enzyme activity", "mode": "inhibitor", "tested at": "10 µM", "endpoint": "remaining activity", "value": "96.7%"}
{"SMILES": "COc1cc(/C=C/C(=O)CC(=O)/C=C/c2ccc(O)c(OC)c2)ccc1O", "target": "JAK3", "observed": "enzyme activity", "mode": "inhibitor", "tested at": "1 µM", "endpoint": "activity vs control", "value": "104%"}
{"SMILES": "O=C(O)[C@@H]1[C@@H](Cn2nnc3ccccc3c2=O)CC[C@H]1C(=O)c1ccc(OCCC2CCOCC2)cc1", "target": "JAK3 JH1", "observed": "cell-free assay", "method": "competition with immobilised ligand", "tested at": "1 µM", "endpoint": "remaining binding", "value": "95%"}
{"SMILES": "Nc1ncnc2occ(-c3ccc(NC(=O)Nc4cc(C(F)(F)F)ccc4F)cc3)c12", "target": "JAK3 JH1", "observed": "cell-free assay", "mode": "inhibitor", "tested at": "20 µM", "endpoint": "remaining signal", "value": "4.3%"}
{"SMILES": "CCN(CC)c1ccc(C2=NNC(=O)CC2C)cc1[N+](=O)[O-] (centres unmarked)", "target": "JAK3", "observed": "enzyme activity", "mode": "inhibitor", "tested at": "10 µM", "endpoint": "remaining activity", "value": "134%"}
{"SMILES": "CC(C)(O)[C@H]1CC[C@H](Nc2ccc3ncc(-c4cccc(C(F)(F)F)c4)n3n2)CC1", "target": "JAK3", "observed": "enzyme activity", "mode": "inhibitor", "tested at": "1 µM", "endpoint": "remaining activity", "value": "84.8%"}
{"SMILES": "N#CCCc1ccc2c(c1)-c1[nH]c3ccc([N+](=O)[O-])cc3c1CC(=O)N2", "target": "JAK3", "observed": "cell-free assay", "tested at": "0.5 µM", "endpoint": "remaining signal", "value": "101%"}
{"SMILES": "CN(c1nccc(-c2cnn3ncccc23)n1)C1CC1", "target": "JAK3 JH1", "observed": "cell-free assay", "tested at": "1 µM", "endpoint": "remaining signal", "value": "100%"}
{"SMILES": "COc1cc2ncnc(Nc3ccc(F)c(Cl)c3)c2cc1OCCCN1CCOCC1", "target": "JAK3", "observed": "cell-free assay", "tested at": "0.5 µM", "endpoint": "remaining signal", "value": "96.6%"}
{"SMILES": "NS(=O)(=O)c1cc(NC(=O)Cc2ccccc2)ccc1Oc1cccc(Cl)c1", "target": "JAK3 JH1", "observed": "cell-free assay", "method": "competition with immobilised ligand", "tested at": "1 µM", "endpoint": "remaining binding", "value": "96%"}
{"SMILES": "CS(=O)(=O)Nc1cccc(-c2csc(NC(=O)CSc3nc4nccnc4c(=O)n3CCc3ccccc3)n2)c1", "target": "JAK3", "observed": "enzyme activity", "mode": "inhibitor", "tested at": "10 µM", "endpoint": "inhibition", "value": "1%"}
{"SMILES": "Oc1ccc(-c2nc(-c3ccncc3)c(-c3ccc(F)cc3)[nH]2)cc1", "target": "JAK3", "observed": "cell-free assay", "tested at": "0.5 µM", "endpoint": "remaining signal", "value": "95.8%"}
{"SMILES": "COc1cc(Cl)c(C(=O)N[C@@H](CN[C@H]2CC[C@@H](N)CC2)Cc2ccc(C#N)cc2)cc1-c1ccc(CN[C@H](C)c2ccc(C)cc2)o1", "target": "JAK3", "observed": "enzyme activity", "mode": "inhibitor", "tested at": "1 µM", "endpoint": "remaining activity", "value": "101%"}
{"SMILES": "Cc1ccc(Nc2nccc(N(C)c3ccc4c(C)n(C)nc4c3)n2)cc1S(N)(=O)=O", "target": "JAK3", "observed": "enzyme activity", "mode": "inhibitor", "tested at": "0.3 µM", "endpoint": "inhibition", "value": "11%"}
{"SMILES": "O=C(Nc1cnc(Oc2ccc(F)cc2)nc1)N1CCc2ncccc2[C@@H]1c1ccc(F)cc1", "target": "JAK3 JH1", "observed": "cell-free assay", "method": "competition with immobilised ligand", "tested at": "1 µM", "endpoint": "remaining binding", "value": "91%"}
{"SMILES": "COc1cc2ncnc(Nc3ccc(Oc4ccccc4)c(C)c3C)c2cc1OC", "target": "JAK3", "observed": "enzyme activity", "mode": "inhibitor", "tested at": "1 µM", "endpoint": "inhibition", "value": "5%"}
{"SMILES": "O=C(O)c1cc(-c2ccc(C3CCNCC3)cc2)c2ccc(-c3ccc(C(F)(F)F)cc3)cc2c1", "target": "JAK3 JH1", "observed": "cell-free assay", "method": "competition with immobilised ligand", "tested at": "1 µM", "endpoint": "remaining binding", "value": "100%"}
{"SMILES": "CSc1nc(C)c(-c2ccnc(Nc3ccc(N4CCOCC4)cc3)c2)[nH]1", "target": "JAK3", "observed": "enzyme activity", "mode": "inhibitor", "tested at": "10 µM", "endpoint": "inhibition", "value": "65.5%"}
{"SMILES": "CCN(CC)CCNC(=O)c1c(C)[nH]c(/C=C2\\C(=O)Nc3ccc(F)cc32)c1C", "target": "JAK3", "observed": "enzyme activity", "mode": "inhibitor", "tested at": "10 µM", "endpoint": "inhibition", "value": "69%"}
{"SMILES": "CCc1ccccc1C(=O)Nc1n[nH]c2c(C)c(F)c(C3C(C#N)=C(C)N(C)C(C)=C3C#N)cc12", "target": "JAK3 JH1", "observed": "cell-free assay", "method": "competition with immobilised ligand", "tested at": "1 µM", "endpoint": "remaining binding", "value": "79%"}
